The values that follow come from ChEMBL document CHEMBL1143285, “Synthesis and biological evaluation of 2-phenylquinolones targeted at Tat/TAR recognition” (Bioorg Med Chem Lett, 2009).

Activity calls are given as the source filed them. The calls are words filed in the database; no cut-off is given here.

Molecular target in the first data set: not listed separately
The data set can be described thus: (§1) Inhibition of HIV Tat/TAR complex formation by fluorescence quenching assay. Also on record: species or system Human immunodeficiency virus.
As for `COc1cc(OC)c2c(=O)cc(-c3ccc(OCCCN4CCCCC4)cc3)n(C)c2c1`, the Ki stood at 1.02 µM.

With `COc1cc(OC)c2c(=O)cc(-c3ccc(OCCCN)c(N)c3)n(C)c2c1`, the inhibition constant Ki worked out at 3.85 µM.

For the compound `COc1cc(OC)c2c(=O)cc(-c3ccc(OCCCN)c(NC(=O)CCCN(C)C)c3)n(C)c2c1`, the inhibitory constant (Ki) was 3.03 µM.

In turn, `COc1cc(OC)c2c(=O)cc(-c3ccc(OCCCN4CCCCC4)c(N)c3)n(C)c2c1` came in with a Ki of 1.95 µM.

As to `COc1cc(OC)c2c(=O)cc(-c3ccc(OCCCN4CCN(C)CC4)c(N)c3)n(C)c2c1`, affinity was put at a Ki of 1.58 µM.

`COc1cc(OC)c2c(=O)cc(-c3ccc(OCCCN4CCCCC4)c(NC(=O)CCCN(C)C)c3)n(C)c2c1` had a Ki of 2.6 µM.

As to `Cn1cc(C(=O)O)c(=O)c2cc(N)c(N3CCN(c4ccccn4)CC3)cc21`, the Ki was 2.18 µM.

Another data set has as its system Human immunodeficiency virus. The data set is described as §1.
Consider `COc1cc(OC)c2c(=O)cc(-c3ccc(OCCCN)c(NC(=O)CCc4cccnc4)c3)n(C)c2c1`, for which the result was inactive.

Regarding `COc1cc(OC)c2c(=O)cc(-c3ccc(OCCCN4CCN(C)CC4)c(NC(=O)CCCN(C)C)c3)n(C)c2c1`, the outcome was inactive.

With `COc1cc(OC)c2c(=O)cc(-c3ccc(O)c(N)c3)n(C)c2c1`, the result was inactive.

The next data set concerns Human immunodeficiency virus 1. Description: Antiviral activity against HIV1 infected in human Jurkat cells assessed as compound uptake after 3 hrs by fluorescence assay. Also on record: concentration or dose not given beside the values. The format is functional. The procedure, abridged: (§2)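 Jurkat or CEM cells (2.5 × 10⁶/well) incubated in HBSS with compound at 100 µM, 3 h, 37 °C. Cells separated from medium by centrifugation through water-impermeable silicone-oil barrier, pellet lysed overnight in 0.1 M glycine–HCl pH 3.0, spun 5 min at 5600g. Compound in supernatant quantified by fluorescence at pH 3 against per-compound titration curve; reported as % uptake.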
On to `COc1cc(OC)c2c(=O)cc(-c3ccc(OCCCN4CCCCC4)cc3)n(C)c2c1`, for which the Activity is reported as 3.27%.

Consider `COc1cc(OC)c2c(=O)cc(-c3ccc(OCCCN)c(NC(=O)CCCN(C)C)c3)n(C)c2c1`, for which the Activity worked out at 0.67%.

For the compound `COc1cc(OC)c2c(=O)cc(-c3ccc(OCCCN4CCCCC4)c(N)c3)n(C)c2c1`, the Activity is listed as 0.94%.

For the compound `COc1cc(OC)c2c(=O)cc(-c3ccc(OCCCN4CCN(C)CC4)c(N)c3)n(C)c2c1`, the Activity is 0.82%.

Consider `COc1cc(OC)c2c(=O)cc(-c3ccc(O)c(N)c3)n(C)c2c1`, for which the Activity is 25%.

Consider `Cn1cc(C(=O)O)c(=O)c2cc(N)c(N3CCN(c4ccccn4)CC3)cc21`, for which the Activity came out at 23.2%.

The next data set deals with Human immunodeficiency virus 1. The data set can be described thus: Antiviral activity against HIV1 infected in human CEM cells assessed as compound uptake after 3 hrs by fluorescence assay. It counts as functional, CCRF-CEM. In short, it runs like this:
as §2
`COc1cc(OC)c2c(=O)cc(-c3ccc(OCCCN)c(NC(=O)CCCN(C)C)c3)n(C)c2c1`: the Activity worked out at 1.2%.

Take `COc1cc(OC)c2c(=O)cc(-c3ccc(OCCCN4CCCCC4)c(N)c3)n(C)c2c1`: the Activity is recorded as 1.8%.

In the case of `COc1cc(OC)c2c(=O)cc(-c3ccc(OCCCN4CCN(C)CC4)c(N)c3)n(C)c2c1`, the Activity is reported as 1.1%.

As to `Cn1cc(C(=O)O)c(=O)c2cc(N)c(N3CCN(c4ccccn4)CC3)cc21`, the Activity is 7.5%.

The test system of the next data set is Jurkat. The data set can be described thus: Cytotoxicity against human Jurkat cells at 100 uM after 72 hrs by MTT assay. It counts as cell-based. In short, it runs like this: (§3)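 MTT viability readout in CEM and Jurkat cells after 72 h incubation with compounds up to 100 µM; EC50 derived where applicable.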
Turning to `COc1cc(OC)c2c(=O)cc(-c3ccc(OCCCN)c(N)c3)n(C)c2c1`, the Activity entry was “Non-toxic”.

In the case of `COc1cc(OC)c2c(=O)cc(-c3ccc(OCCCN)c(NC(=O)CCCN(C)C)c3)n(C)c2c1`, the Activity entry was “Non-toxic”.

In the case of `COc1cc(OC)c2c(=O)cc(-c3ccc(OCCCN4CCCCC4)c(N)c3)n(C)c2c1`, the Activity entry was “Non-toxic”.

Consider `COc1cc(OC)c2c(=O)cc(-c3ccc(OCCCN)c(NC(=O)CCc4cccnc4)c3)n(C)c2c1`, for which the Activity entry is “Non-toxic”.

For `COc1cc(OC)c2c(=O)cc(-c3ccc(OCCCN4CCN(C)CC4)c(NC(=O)CCCN(C)C)c3)n(C)c2c1`, the Activity entry is reported as “Non-toxic”.

On to `COc1cc(OC)c2c(=O)cc(-c3ccc(OCCCN4CCN(C)CC4)c(N)c3)n(C)c2c1`, for which the Activity result is “Non-toxic”.

Take `COc1cc(OC)c2c(=O)cc(-c3ccc(OCCCN4CCCCC4)c(NC(=O)CCCN(C)C)c3)n(C)c2c1`: the Activity result is given as “Non-toxic”.

Consider `COc1cc(OC)c2c(=O)cc(-c3ccc(O)c(N)c3)n(C)c2c1`, for which the Activity entry is “Non-toxic”.

Regarding `Cn1cc(C(=O)O)c(=O)c2cc(N)c(N3CCN(c4ccccn4)CC3)cc21`, the Activity result is reported as “Non-toxic”.

In a further data set the test system is CCRF-CEM. The data set can be described thus: Cytotoxicity against human CEM cells at 100 uM after 72 hrs by MTT assay. The format is cell-based. In short, it runs like this: as §3
For `COc1cc(OC)c2c(=O)cc(-c3ccc(OCCCN)c(N)c3)n(C)c2c1`, the Activity result was “Non-toxic”.

`COc1cc(OC)c2c(=O)cc(-c3ccc(OCCCN)c(NC(=O)CCCN(C)C)c3)n(C)c2c1`: the Activity entry is listed as “Non-toxic”.

On to `COc1cc(OC)c2c(=O)cc(-c3ccc(OCCCN4CCCCC4)c(N)c3)n(C)c2c1`, for which the Activity entry is given as “Non-toxic”.

As to `COc1cc(OC)c2c(=O)cc(-c3ccc(OCCCN)c(NC(=O)CCc4cccnc4)c3)n(C)c2c1`, the Activity result is given as “Non-toxic”.

Regarding `COc1cc(OC)c2c(=O)cc(-c3ccc(OCCCN4CCN(C)CC4)c(NC(=O)CCCN(C)C)c3)n(C)c2c1`, the Activity result was “Non-toxic”.

In the case of `COc1cc(OC)c2c(=O)cc(-c3ccc(OCCCN4CCN(C)CC4)c(N)c3)n(C)c2c1`, the Activity entry is on record as “Non-toxic”.

`COc1cc(OC)c2c(=O)cc(-c3ccc(OCCCN4CCCCC4)c(NC(=O)CCCN(C)C)c3)n(C)c2c1`: the Activity result was “Non-toxic”.

Take `COc1cc(OC)c2c(=O)cc(-c3ccc(O)c(N)c3)n(C)c2c1`: the Activity result is recorded as “Non-toxic”.

Turning to `Cn1cc(C(=O)O)c(=O)c2cc(N)c(N3CCN(c4ccccn4)CC3)cc21`, the Activity result was “Non-toxic”.

The test system of the next data set is Jurkat. Description: Cytotoxicity against human Jurkat cells after 72 hrs by MTT assay. It counts as cell-based. The procedure, abridged: as §3
In general terms: Tetrazolium assays rely on reduction of a dye to a coloured formazan, in cell work by metabolically active cells.
For `COc1cc(OC)c2c(=O)cc(-c3ccc(OCCCN4CCCCC4)cc3)n(C)c2c1`, the EC50 amounted to 94.7 µM.

System in the next data set: not listed separately
Description: Aqueous solubility in buffer. It counts as physicochemical.
`COc1cc(OC)c2c(=O)cc(-c3ccc(OCCCN4CCCCC4)cc3)n(C)c2c1`: the solubility entry was “Soluble”.

As for `COc1cc(OC)c2c(=O)cc(-c3ccc(OCCCN)c(N)c3)n(C)c2c1`, the solubility result is “Soluble”.

As to `COc1cc(OC)c2c(=O)cc(-c3ccc(OCCCN)c(NC(=O)CCCN(C)C)c3)n(C)c2c1`, the solubility result is recorded as “Soluble”.

For the compound `COc1cc(OC)c2c(=O)cc(-c3ccc(OCCCN4CCCCC4)c(N)c3)n(C)c2c1`, the solubility result was “Soluble”.

For `COc1cc(OC)c2c(=O)cc(-c3ccc(OCCCN)c(NC(=O)CCc4cccnc4)c3)n(C)c2c1`, the solubility entry is reported as “Soluble”.

For `COc1cc(OC)c2c(=O)cc(-c3ccc(OCCCN4CCN(C)CC4)c(NC(=O)CCCN(C)C)c3)n(C)c2c1`, the solubility result is listed as “Soluble”.

As to `COc1cc(OC)c2c(=O)cc(-c3ccc(OCCCN4CCN(C)CC4)c(N)c3)n(C)c2c1`, the solubility result is “Soluble”.

For the compound `COc1cc(OC)c2c(=O)cc(-c3ccc(OCCCN4CCCCC4)c(NC(=O)CCCN(C)C)c3)n(C)c2c1`, the solubility result is on record as “Soluble”.

Regarding `COc1cc(OC)c2c(=O)cc(-c3ccc(O)c(N)c3)n(C)c2c1`, the solubility entry was “Soluble”.

`Cn1cc(C(=O)O)c(=O)c2cc(N)c(N3CCN(c4ccccn4)CC3)cc21`: the solubility entry is on record as “Soluble”.

For the next data set, the system named is Human immunodeficiency virus 1. Description: Antiviral activity against HIV1 infected in human Jurkat cells assessed as compound uptake after 3 hrs by fluorescence assay in presence of lipofectamine. It counts as functional.
For `Cn1cc(C(=O)O)c(=O)c2cc(N)c(N3CCN(c4ccccn4)CC3)cc21`, the Activity entry was “<=40%”.

In general, Ki refers to a dissociation constant, usually derived from enzyme kinetics or from competition with a known ligand. One may read the EC50 as the concentration giving half of the maximal effect.
